Laboratory results: ChEMBL document CHEMBL3091319, “Chemical synthesis and biological validation of immobilized protein kinase inhibitory Leucettines” (Eur J Med Chem, 2013)
pIC50: −log10 of the molar value. Activity calls are given as the source filed them. The rule behind the calls is not given here.

How the values were obtained:
CDK2/Cyclin A2 = CDK2/Cyclin A2 (Homo sapiens, UniProt P24941); assay: Inhibition of human recombinant CDK2/cyclin A using [gamma-33P]-ATP after 30 mins by scintillation counting; type: protein-complex assay
How it was run: (§1)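 Native starfish M-phase CDK1/cyclin B or human recombinant CDK2 or CDK5/p25 was incubated with histone H1 (1 mg/mL) and [γ-33P]ATP in buffer D (10 mM MgCl2, 1 mM EGTA, 1 mM DTT, 25 mM Tris/HCl, heparin) at 30 °C for 30 min. BSA was added except for CDK2. Reactions were spotted on P81 paper, washed in 1% phosphoric acid and counted by scintillation. Activity is expressed as % of the no-inhibitor control with blanks subtracted. IC50 was taken from dose-response curves.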

[1] = biological target: Dual specificity protein kinase CLK2 (Mus musculus, UniProt O35491); assay: Inhibition of mouse recombinant CLK2 expressed in Escherichia coli using GRSRSRSRSRSR as substrate
How it was run: (§2)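 Human DYRKs and mouse CLKs were expressed in E. coli as GST fusions and purified on glutathione-agarose. Each was assayed with RS peptide substrate and [γ-33P]ATP in buffer D at 30 °C for 30 min. Phosphorylation was read on P81 filters by scintillation. Activity is given as % of maximal after blank subtraction, and IC50 was derived from dose-response curves.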

[2] = biological target: Glycogen synthase kinase-3 (Sus scrofa, UniProt B2LUN4+I6LNT8); assay: Inhibition of porcine brain GSK-3alpha/beta using YRRAAVPPSPSLSRHSSPHQSpEDEEE as substrate
How it was run: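 Reaction harvested onto P81 paper, washed in 1% phosphoric acid, and scintillation-counted. Blanks subtracted; activity as % of the no-inhibitor activity, with DMSO controls. IC50 from dose-response curves.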

[3] = biological target: Dual specificity protein kinase CLK1 (Mus musculus, UniProt P22518); assay: Inhibition of mouse recombinant CLK1 expressed in Escherichia coli using GRSRSRSRSRSR as substrate; how it was run: as §2
[4] = Inhibition of porcine brain CK1delta/epsilon using RRKHAAIGpSAYSITA as substrate; set-up: species or system Sus scrofa
How it was run: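 Native porcine brain CK1δ/ε was assayed with the CKS phosphopeptide substrate, [γ-33P]ATP and buffer D for 30 min at 30 °C. Product was captured on P81 paper and counted by scintillation. IC50 was calculated from dose-response curves, with activity as % of the no-inhibitor control.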

[5] = biological target: Dual specificity protein kinase CLK3 (Mus musculus, UniProt O35492); assay: Inhibition of mouse recombinant CLK3 expressed in Escherichia coli using GRSRSRSRSRSR as substrate; how it was run: as §2
CDK9/cyclin T1 = CDK9/cyclin T1 (Homo sapiens, UniProt P50750); assay: Inhibition of human recombinant CDK9/cyclin T using YSPTSPSYSPTSPSYSPTSPSKKKK as substrate; type: protein-complex assay
How it was run: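 CDK9/cyclin T was human recombinant, made in insect cells. It was run like the CDK1 radiometric assay: buffer D with [γ-33P]ATP, 30 min at 30 °C, CDK7/9 tide peptide substrate, P81 capture and scintillation counting. IC50 came from dose-response curves relative to a DMSO control.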

[6] = Inhibition of M phase starfish oocytes CDK1/cyclin B using [gamma-33P]-ATP after 30 mins by scintillation counting; set-up: species or system Asteroidea; how it was run: as §1
[7] = biological target: T1, Dual specificity tyrosine-phosphorylation-regulated kinase 2 (Homo sapiens, UniProt Q92630); assay: Inhibition of human recombinant DYRK2 expressed in Escherichia coli using GRSRSRSRSRSR as substrate
T1 sequence (Q92630 whole entry): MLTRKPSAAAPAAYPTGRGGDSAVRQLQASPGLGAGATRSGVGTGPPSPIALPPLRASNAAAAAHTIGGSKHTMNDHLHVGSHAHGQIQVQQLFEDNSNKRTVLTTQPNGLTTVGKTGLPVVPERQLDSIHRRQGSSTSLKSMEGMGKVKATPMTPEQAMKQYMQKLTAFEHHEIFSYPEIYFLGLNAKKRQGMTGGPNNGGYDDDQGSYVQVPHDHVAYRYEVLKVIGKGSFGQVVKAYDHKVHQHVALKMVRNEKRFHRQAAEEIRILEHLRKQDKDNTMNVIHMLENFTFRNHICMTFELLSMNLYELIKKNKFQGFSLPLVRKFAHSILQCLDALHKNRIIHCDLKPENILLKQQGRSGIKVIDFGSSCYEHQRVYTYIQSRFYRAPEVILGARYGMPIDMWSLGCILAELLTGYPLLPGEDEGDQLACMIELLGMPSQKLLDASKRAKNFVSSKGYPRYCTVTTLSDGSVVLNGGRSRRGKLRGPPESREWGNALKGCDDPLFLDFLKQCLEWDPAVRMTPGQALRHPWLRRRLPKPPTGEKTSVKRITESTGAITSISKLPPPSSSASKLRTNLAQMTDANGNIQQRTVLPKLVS

[8] = biological target: Cyclin-dependent kinase 5/CDK5 activator 1 (Homo sapiens, UniProt Q00535); assay: Inhibition of human recombinant CDK5/p25 using [gamma-33P]-ATP after 30 mins by scintillation counting; type: protein-complex assay
[9] = biological target: Dual specificity tyrosine-phosphorylation-regulated kinase 1B (Homo sapiens, UniProt Q9Y463)
[10] = biological target: Dual specificity tyrosine-phosphorylation-regulated kinase 1A (Homo sapiens, UniProt Q13627); assay: Inhibition of human recombinant DYRK1A expressed in Escherichia coli using GRSRSRSRSRSR as substrate
[11] = biological target: Dual specificity tyrosine-phosphorylation-regulated kinase 1A (Mus musculus) (UniProt Q61214); assay: Binding affinity to DYRK1A in mouse brain extracts by Western blot analysis; type: tissue-based
How it was run: (§3)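 Mouse brains homogenized and sonicated in Mops pH 7.2 buffer with β-glycerophosphate, phosphatase and protease inhibitors, spun 15 min at 17,000×g at 4 °C. Extract (1 or 2 mg total protein) rotated 30 min at 4 °C with ligand-linker coupled via amine to CNBr-activated Sepharose. Beads washed 4×, boiled 3 min in LDS/DTT, then 10% Bis-Tris SDS-PAGE and immunoblot with specific antibodies and ECL.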

[12] = biological target: T2, Dual specificity tyrosine-phosphorylation-regulated kinase 3 (Homo sapiens, UniProt O43781); assay: Inhibition of human recombinant DYRK3 expressed in Escherichia coli using GRSRSRSRSRSR as substrate
T2 sequence (O43781 whole entry): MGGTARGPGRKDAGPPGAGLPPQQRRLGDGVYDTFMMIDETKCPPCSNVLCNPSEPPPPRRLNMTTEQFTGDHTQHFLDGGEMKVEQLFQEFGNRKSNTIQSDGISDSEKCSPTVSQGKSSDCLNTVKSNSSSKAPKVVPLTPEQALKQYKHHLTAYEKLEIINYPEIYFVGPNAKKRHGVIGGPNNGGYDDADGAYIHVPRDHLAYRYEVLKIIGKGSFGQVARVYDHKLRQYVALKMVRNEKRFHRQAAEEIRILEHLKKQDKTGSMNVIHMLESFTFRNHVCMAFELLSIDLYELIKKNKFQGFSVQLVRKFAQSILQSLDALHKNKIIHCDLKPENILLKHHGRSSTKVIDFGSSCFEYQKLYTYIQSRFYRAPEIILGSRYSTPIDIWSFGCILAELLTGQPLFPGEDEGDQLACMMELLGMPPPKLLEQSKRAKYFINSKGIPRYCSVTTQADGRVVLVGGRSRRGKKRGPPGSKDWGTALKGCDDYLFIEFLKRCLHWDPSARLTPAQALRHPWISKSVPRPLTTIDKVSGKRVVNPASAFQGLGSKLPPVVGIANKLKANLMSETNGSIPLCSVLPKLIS

[13] = biological target: Dual specificity protein kinase CLK4 (Mus musculus, UniProt O35493); assay: Inhibition of mouse recombinant CLK4 expressed in Escherichia coli using GRSRSRSRSRSR as substrate
Mus musculus = species: Mus musculus; assay: Binding affinity to GSK3 in mouse brain extracts by Western blot analysis; type: tissue-based; how it was run: as §3

Sequence of Dual specificity protein kinase CLK3 (O35492 whole entry): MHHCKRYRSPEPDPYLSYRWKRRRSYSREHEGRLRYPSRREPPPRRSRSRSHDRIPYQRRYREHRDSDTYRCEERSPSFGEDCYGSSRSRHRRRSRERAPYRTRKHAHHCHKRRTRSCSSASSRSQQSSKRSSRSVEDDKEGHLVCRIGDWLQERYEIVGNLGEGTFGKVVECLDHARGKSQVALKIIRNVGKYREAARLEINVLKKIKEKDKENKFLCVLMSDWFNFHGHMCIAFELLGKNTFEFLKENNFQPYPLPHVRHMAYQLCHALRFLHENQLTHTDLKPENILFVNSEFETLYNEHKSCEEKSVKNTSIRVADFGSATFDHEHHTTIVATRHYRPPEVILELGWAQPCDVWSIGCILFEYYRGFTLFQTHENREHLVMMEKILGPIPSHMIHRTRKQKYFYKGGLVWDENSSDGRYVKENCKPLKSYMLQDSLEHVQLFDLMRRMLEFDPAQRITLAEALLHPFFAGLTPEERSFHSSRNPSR
Sequence of Dual specificity protein kinase CLK2 (O35491 whole entry, the tested form may be a part): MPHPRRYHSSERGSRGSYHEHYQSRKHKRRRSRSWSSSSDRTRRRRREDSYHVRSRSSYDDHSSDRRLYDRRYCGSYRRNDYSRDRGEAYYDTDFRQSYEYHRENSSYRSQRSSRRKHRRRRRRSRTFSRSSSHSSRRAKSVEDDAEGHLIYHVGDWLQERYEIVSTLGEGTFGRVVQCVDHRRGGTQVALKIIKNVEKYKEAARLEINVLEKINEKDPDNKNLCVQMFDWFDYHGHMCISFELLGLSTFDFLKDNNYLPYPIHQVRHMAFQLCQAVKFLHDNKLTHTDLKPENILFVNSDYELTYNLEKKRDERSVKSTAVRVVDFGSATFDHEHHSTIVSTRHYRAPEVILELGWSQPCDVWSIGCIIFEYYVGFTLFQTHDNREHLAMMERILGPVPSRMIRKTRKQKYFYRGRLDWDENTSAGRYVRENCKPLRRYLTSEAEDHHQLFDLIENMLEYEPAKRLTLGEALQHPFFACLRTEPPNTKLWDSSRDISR
Sequence of Dual specificity protein kinase CLK4 (O35493 whole entry): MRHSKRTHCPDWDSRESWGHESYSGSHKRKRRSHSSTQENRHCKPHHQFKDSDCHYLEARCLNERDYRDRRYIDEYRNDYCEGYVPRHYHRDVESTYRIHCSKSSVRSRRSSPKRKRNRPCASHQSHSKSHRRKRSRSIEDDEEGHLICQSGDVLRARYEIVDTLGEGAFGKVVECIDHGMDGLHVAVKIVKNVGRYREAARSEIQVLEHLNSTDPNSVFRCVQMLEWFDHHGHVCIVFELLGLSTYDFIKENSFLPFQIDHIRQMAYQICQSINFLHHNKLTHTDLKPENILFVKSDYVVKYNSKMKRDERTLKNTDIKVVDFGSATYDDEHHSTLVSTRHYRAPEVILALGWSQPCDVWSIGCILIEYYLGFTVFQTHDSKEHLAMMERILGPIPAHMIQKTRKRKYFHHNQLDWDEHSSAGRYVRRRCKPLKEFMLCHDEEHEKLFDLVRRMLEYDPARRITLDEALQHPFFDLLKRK
Sequence of Cyclin-dependent kinase 5/CDK5 activator 1 (Q00535 whole entry): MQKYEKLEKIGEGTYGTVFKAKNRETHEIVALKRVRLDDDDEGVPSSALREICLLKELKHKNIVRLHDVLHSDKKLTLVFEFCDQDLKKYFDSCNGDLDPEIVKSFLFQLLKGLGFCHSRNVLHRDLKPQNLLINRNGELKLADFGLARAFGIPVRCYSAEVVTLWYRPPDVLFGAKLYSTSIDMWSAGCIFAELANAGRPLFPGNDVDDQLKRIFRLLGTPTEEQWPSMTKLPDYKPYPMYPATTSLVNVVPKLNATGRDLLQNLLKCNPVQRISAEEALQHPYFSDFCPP
Sequence of Cyclin-dependent kinase 5/CDK5 activator 1 (Q15078 whole entry, further chain): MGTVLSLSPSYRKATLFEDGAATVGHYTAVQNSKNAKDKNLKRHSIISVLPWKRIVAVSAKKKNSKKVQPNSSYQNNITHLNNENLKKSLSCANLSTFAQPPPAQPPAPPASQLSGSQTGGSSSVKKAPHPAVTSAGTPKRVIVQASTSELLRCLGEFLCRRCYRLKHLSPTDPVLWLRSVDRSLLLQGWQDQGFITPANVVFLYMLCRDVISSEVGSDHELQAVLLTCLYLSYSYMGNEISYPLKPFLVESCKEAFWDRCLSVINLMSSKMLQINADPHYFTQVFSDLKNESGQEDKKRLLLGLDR
Sequence of CDK9/cyclin T1 (O60563 whole entry): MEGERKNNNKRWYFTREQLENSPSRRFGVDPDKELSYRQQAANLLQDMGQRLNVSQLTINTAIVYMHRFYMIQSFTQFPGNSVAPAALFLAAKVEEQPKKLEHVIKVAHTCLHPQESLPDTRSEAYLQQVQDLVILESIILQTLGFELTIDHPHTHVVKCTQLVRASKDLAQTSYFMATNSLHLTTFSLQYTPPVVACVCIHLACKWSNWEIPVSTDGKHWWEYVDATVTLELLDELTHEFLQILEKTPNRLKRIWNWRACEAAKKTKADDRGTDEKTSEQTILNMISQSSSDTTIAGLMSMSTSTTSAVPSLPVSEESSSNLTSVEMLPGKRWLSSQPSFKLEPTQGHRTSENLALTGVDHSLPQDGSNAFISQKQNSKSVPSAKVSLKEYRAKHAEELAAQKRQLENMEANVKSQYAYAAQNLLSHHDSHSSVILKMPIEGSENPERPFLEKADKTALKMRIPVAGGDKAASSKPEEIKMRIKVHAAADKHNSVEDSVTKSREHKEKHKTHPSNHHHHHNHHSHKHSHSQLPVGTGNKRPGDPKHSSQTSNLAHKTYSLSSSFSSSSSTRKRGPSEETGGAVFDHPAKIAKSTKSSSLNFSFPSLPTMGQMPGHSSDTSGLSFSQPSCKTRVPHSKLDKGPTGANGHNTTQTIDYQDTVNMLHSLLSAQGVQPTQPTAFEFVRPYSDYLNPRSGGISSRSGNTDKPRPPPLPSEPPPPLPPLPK
Sequence of CDK9/cyclin T1 (P50750 whole entry): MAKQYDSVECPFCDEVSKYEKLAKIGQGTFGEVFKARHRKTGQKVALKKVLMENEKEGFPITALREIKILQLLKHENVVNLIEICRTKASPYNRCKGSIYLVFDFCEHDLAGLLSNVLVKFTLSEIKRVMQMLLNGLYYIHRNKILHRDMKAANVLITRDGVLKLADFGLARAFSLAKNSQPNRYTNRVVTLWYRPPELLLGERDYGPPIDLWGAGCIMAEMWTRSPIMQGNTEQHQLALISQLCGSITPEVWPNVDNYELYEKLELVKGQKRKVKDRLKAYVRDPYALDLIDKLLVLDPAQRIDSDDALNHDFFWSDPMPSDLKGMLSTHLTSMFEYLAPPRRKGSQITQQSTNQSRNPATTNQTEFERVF
Sequence of Dual specificity tyrosine-phosphorylation-regulated kinase 1B (Q9Y463 whole entry): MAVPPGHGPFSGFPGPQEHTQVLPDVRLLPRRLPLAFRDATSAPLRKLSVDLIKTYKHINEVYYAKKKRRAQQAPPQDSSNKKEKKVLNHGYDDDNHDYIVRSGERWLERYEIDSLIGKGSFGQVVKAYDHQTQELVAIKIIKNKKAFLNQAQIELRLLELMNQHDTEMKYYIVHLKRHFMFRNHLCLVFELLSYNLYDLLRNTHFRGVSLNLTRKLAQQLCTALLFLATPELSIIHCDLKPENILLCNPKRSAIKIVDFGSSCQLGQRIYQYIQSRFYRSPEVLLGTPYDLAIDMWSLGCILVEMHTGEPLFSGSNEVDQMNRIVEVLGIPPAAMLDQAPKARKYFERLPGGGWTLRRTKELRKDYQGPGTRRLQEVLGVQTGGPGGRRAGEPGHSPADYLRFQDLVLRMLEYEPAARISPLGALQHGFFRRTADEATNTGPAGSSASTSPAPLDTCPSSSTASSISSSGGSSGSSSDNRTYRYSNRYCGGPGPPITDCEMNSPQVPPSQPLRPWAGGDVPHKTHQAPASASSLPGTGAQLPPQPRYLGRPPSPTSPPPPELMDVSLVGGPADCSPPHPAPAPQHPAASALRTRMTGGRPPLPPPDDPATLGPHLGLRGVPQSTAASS
Sequence of Dual specificity protein kinase CLK1 (P22518 whole entry): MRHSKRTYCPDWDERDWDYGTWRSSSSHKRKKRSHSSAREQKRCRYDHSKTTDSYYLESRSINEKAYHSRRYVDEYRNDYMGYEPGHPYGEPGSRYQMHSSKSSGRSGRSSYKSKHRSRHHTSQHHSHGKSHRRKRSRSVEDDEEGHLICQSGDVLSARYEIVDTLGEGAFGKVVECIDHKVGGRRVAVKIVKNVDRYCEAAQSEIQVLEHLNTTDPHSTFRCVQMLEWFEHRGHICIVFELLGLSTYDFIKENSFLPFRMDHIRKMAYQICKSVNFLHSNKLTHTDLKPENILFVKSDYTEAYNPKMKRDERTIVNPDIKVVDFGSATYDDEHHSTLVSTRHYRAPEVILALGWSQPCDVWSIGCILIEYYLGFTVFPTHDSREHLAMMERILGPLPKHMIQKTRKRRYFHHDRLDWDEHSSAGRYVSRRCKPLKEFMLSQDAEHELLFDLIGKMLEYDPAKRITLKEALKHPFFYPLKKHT

Row | SMILES | pIC50 (CDK2/Cyclin A2) | pIC50 [1] | IC50 [2] | pIC50 [3] | pIC50 [4] | pIC50 [5] | pIC50 (CDK9/cyclin T1) | pIC50 [6] | pIC50 [7] | pIC50 [8] | pIC50 [9] | pIC50 [10] | Activity [11] | pIC50 [12] | pIC50 [13] | Activity (Mus musculus)
1 | O=C1NC(Nc2ccccc2)=N/C1=C\c1ccc2c(c1)OCO2 | < 5.00 | 6.49 | 0.73 µM | 7.46 | < 5.00 | 5.52 | < 5.00 | < 5.00 |  |  |  |  |  |  |  | 
2 | NCCOCCOCCOc1ccc(NC2=N/C(=C\c3ccc4c(c3)OCO4)C(=O)N2)cc1 | < 5.00 | 6.55 | 0.27 µM | 7.12 | < 5.00 | 6.09 | 5.13 | < 5.00 | 6.82 | < 5.00 | 6.96 | 7.30 | Active | 6.70 | 7.09 | Active
3 | NCCOCCOCCOCCOc1ccc(NC2=N/C(=C\c3ccc4c(c3)OCO4)C(=O)N2)cc1 | < 5.00 | 6.68 | 0.2 µM | 7.21 | < 5.00 | 6.26 | 5.43 | < 5.00 | 6.89 | < 5.00 | 7.14 | 7.55 | Active | 6.74 | 7.21 | Active
4 | NCCOCCOCCOc1ccc(NC2=N/C(=C\c3ccccc3)C(=O)N2)cc1 | < 5.00 | < 5.00 | 40 µM | < 5.00 | < 5.00 | < 5.00 | < 5.00 | < 5.00 | < 5.00 | < 5.00 | < 5.00 | 5.07 | Active | < 5.00 | < 5.00 | Active
5 | NCCOCCOCCO | < 5.00 | < 5.00 | > 10 µM | < 5.00 | < 5.00 | < 5.00 | < 5.00 | < 5.00 | < 5.00 | < 5.00 | < 5.00 | < 5.00 |  | < 5.00 | < 5.00 | 
6 | O=C1NC(Nc2ccccc2)=N/C1=C\c1ccccc1 | < 5.00 | < 5.00 | > 100 µM | < 5.00 | < 5.00 | < 5.00 | < 5.00 | < 5.00 | < 5.00 | < 5.00 | < 5.00 | < 4.00 |  | < 5.00 | < 5.00 | 
